Assay results collected from several papers.
Each line is one published result; the experiments were not run side by side.
Observed: cell growth or viability

Structure (SMILES) | cell line | test | conditions | quantity | value
O=C(Nc1ccc(-c2ccc3ncn(Cc4ccccc4)c(=O)c3c2)cn1)c1ccc(F)cc1 | HCC827 | CCK-8 | 72 h | IC50 | > 10000 nM
Cc1nc(Nc2ncc(C(=O)Nc3c(C)cccc3Cl)s2)cc(N2CC[C@H](O)C2)n1 | KU812 | ATP luminescence | 10 µM, 72 h | inhibition | 97%
CCCCC(=O)Nc1ccc(-c2ccc3ncn(CCCF)c(=O)c3c2)cn1 | HCC827 | CCK-8 | 72 h | IC50 | 92 nM
CN(C)CCNC(=O)c1ccc(-c2nc3ccc4[nH]ncc4c3c3c2CCCCC3)cc1 | HCC827 |  | 72 h | GI50 | 3040 nM
Cc1nc(NC(=O)N2CCC[C@H]2C(N)=O)sc1-c1ccnc(C(C)(C)C(F)(F)F)c1 | BFTC-909 | ATP luminescence | 5 days | EC50 | 5560 nM
CN(C)CCNC(=O)c1ccc(-c2nc3ccc4[nH]ncc4c3c3c2CCCC3)cc1 | HCC827 |  | 72 h | GI50 | 1040 nM
C[C@H](Nc1ccc2c(c1)OCCn1cc(N3C(=O)OC[C@H]3C(F)F)nc1-2)C(N)=O | BFTC-909 | ATP luminescence | 5 days | EC50 | 342 nM
CN(C)CCNC(=O)c1ccc(-c2nc3ccc4[nH]ncc4c3c3c2CCCCC3)c(F)c1 | HCC827 |  | 72 h | GI50 | 985 nM
CCCCC(=O)Nc1ccc(-c2ccc3ncn(CCF)c(=O)c3c2)cn1 | HCC827 | CCK-8 | 72 h | IC50 | 360 nM
